Experimental data reported in ChEMBL document CHEMBL3877308, “Design, synthesis and in vitro biological evaluation of oligopeptides targeting E. coli type I signal peptidase (LepB)” (Bioorg Med Chem, 2017).
Converted amounts (≈) assume the structure as drawn.

How the values were obtained:
[1] = molecular target: Signal peptidase I (Escherichia coli K-12) (UniProt P00803); assay: Inhibition of full length Escherichia coli His6-tagged LepB expressed in Escherichia coli C43(DE3) at 100 uM using dabcyl-VEVGGTATAGAFSRPGLE-(EDANS) as substrate preincubated for 10 mins followed by substrate addition measured for 2 hrs by FRET assay relative to control
Signal peptidase I (Escherichia coli K-12), sequence (P00803 whole entry): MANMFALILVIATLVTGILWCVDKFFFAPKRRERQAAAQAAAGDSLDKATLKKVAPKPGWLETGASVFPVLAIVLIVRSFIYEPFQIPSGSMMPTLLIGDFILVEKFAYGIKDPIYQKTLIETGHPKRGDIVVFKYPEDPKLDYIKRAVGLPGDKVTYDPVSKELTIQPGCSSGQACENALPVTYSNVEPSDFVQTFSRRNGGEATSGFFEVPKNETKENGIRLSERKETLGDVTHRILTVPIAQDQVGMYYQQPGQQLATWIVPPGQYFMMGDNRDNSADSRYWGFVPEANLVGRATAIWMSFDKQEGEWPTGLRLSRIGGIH
Summary of the method: (§1)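 Enzyme came from the membrane fraction, extracted with 1% reduced Triton X-100 and purified by metal-chelation chromatography in 0.5% detergent. FRET pair was dabcyl acceptor and EDANS donor. EcLepB (final about 50 nM) was pre-incubated with compound 10 min at 22 °C. Reaction was then run with 8 µM substrate, following the linear fluorescence increase at 22 °C for 2 h.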

[2] = molecular target: Signal peptidase I (Escherichia coli K-12) (UniProt P00803); assay: Inhibition of full length Escherichia coli His6-tagged LepB expressed in Escherichia coli C43(DE3) assessed as residual activity at 1.25 uM using dabcyl-VEVGGTATAGAFSRPGLE-(EDANS) as substrate preincubated for 10 mins followed by substrate addition measured for 2 hrs by FRET assay relative to control; summary of the method: as §1
[3] = Cytotoxicity against human HepG2 cells assessed as reduction in cell viability after 72 hrs by fluorescein diacetate dye based fluorometric microculture assay; assay type: toxicity
Summary of the method: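 FMCA on HepG2 cells read at 72 h. Survival index (%) is fluorescence in test wells as percent of control cultures, with blank values subtracted. IC50 was obtained by non-linear regression of log concentration-effect curves.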

[4] = molecular target: Signal peptidase I (Escherichia coli K-12) (UniProt P00803); assay: Inhibition of full length Escherichia coli His6-tagged LepB expressed in Escherichia coli C43(DE3) assessed as residual activity at 10 uM using dabcyl-VEVGGTATAGAFSRPGLE-(EDANS) as substrate preincubated for 10 mins followed by substrate addition measured for 2 hrs by FRET assay relative to control; summary of the method: as §1
[5] = tested on: Escherichia coli; assay: Antibacterial activity against wild type Escherichia coli ATCC 25922 after 16 to 20 hrs by broth microdilution assay; assay type: functional
Summary of the method: (§2)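 MIC by broth microdilution in cation-adjusted Mueller-Hinton II medium, following EUCAST and CLSI guidelines; panel of Gram-negative strains plus S. aureus ATCC 29213.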

[6] = tested on: Acinetobacter baumannii; assay: Antibacterial activity against wild type Acinetobacter baumannii ATCC 19606 after 16 to 20 hrs by broth microdilution assay; assay type: functional; summary of the method: as §2
[7] = tested on: Pseudomonas aeruginosa; assay: Antibacterial activity against wild type Pseudomonas aeruginosa PAO750 harboring efflux defective mutant after 16 to 20 hrs by broth microdilution assay; assay type: functional
Summary of the method: (§3)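 Broth microdilution MIC in cation-adjusted Mueller-Hinton II medium, following EUCAST and CLSI guidelines; tested on a panel of Gram-negative strains plus S. aureus ATCC 29213 (wild-type).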

[8] = tested on: Escherichia coli; assay: Antibacterial activity against Escherichia coli D22 harboring lpxC mutant after 16 to 20 hrs by broth microdilution assay; assay type: functional; summary of the method: as §3
[9] = molecular target: Signal peptidase I (Escherichia coli K-12) (UniProt P00803); assay: Inhibition of full length Escherichia coli His6-tagged LepB expressed in Escherichia coli C43(DE3) assessed as residual activity at 2.5 uM using dabcyl-VEVGGTATAGAFSRPGLE-(EDANS) as substrate preincubated for 10 mins followed by substrate addition measured for 2 hrs by FRET assay relative to control; summary of the method: as §1
[10] = tested on: Staphylococcus aureus; assay: Antibacterial activity against wild type Staphylococcus aureus ATCC 29213 after 16 to 20 hrs by broth microdilution assay; assay type: functional; summary of the method: as §2
[11] = molecular target: Signal peptidase I (Escherichia coli K-12) (UniProt P00803); assay: Inhibition of full length Escherichia coli His6-tagged LepB expressed in Escherichia coli C43(DE3) assessed as residual activity at 0.078 uM using dabcyl-VEVGGTATAGAFSRPGLE-(EDANS) as substrate preincubated for 10 mins followed by substrate addition measured for 2 hrs by FRET assay relative to control; summary of the method: as §1
[12] = tested on: Escherichia coli; assay: Antibacterial activity against Escherichia coli CH3130 harboring tolC deletion mutant after 16 to 20 hrs by broth microdilution assay; assay type: functional; summary of the method: as §3
[13] = molecular target: Signal peptidase I (Escherichia coli K-12) (UniProt P00803); assay: Inhibition of full length Escherichia coli His6-tagged LepB expressed in Escherichia coli C43(DE3) assessed as residual activity at 0.039 uM using dabcyl-VEVGGTATAGAFSRPGLE-(EDANS) as substrate preincubated for 10 mins followed by substrate addition measured for 2 hrs by FRET assay relative to control; summary of the method: as §1
[14] = tested on: Klebsiella pneumoniae; assay: Antibacterial activity against wild type Klebsiella pneumoniae […] after 16 to 20 hrs by broth microdilution assay; assay type: functional; summary of the method: as §2
[15] = molecular target: Signal peptidase I (Escherichia coli K-12) (UniProt P00803); assay: Inhibition of full length Escherichia coli His6-tagged LepB expressed in Escherichia coli C43(DE3) assessed as residual activity at 0.02 uM using dabcyl-VEVGGTATAGAFSRPGLE-(EDANS) as substrate preincubated for 10 mins followed by substrate addition measured for 2 hrs by FRET assay relative to control; summary of the method: as §1
[16] = molecular target: Signal peptidase I (Escherichia coli K-12) (UniProt P00803); assay: Inhibition of full length Escherichia coli His6-tagged LepB expressed in Escherichia coli C43(DE3) assessed as residual activity at 5 uM using dabcyl-VEVGGTATAGAFSRPGLE-(EDANS) as substrate preincubated for 10 mins followed by substrate addition measured for 2 hrs by FRET assay relative to control; summary of the method: as §1
[17] = Hemolytic activity against human RBC at 100 uM after 45 mins by spectrophotometric method relative to control; assay type: ADME, cell-based, Erythrocyte; settings: red blood cells (RBC), read-out: Activity
Summary of the method: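 Hemolysis was tested using red blood cells from heparinized human blood.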

[18] = tested on: Pseudomonas aeruginosa; assay: Antibacterial activity against wild type Pseudomonas aeruginosa PAO1 after 16 to 20 hrs by broth microdilution assay; assay type: functional; summary of the method: as §2
[19] = molecular target: Signal peptidase I (Escherichia coli K-12) (UniProt P00803); assay: Inhibition of full length Escherichia coli His6-tagged LepB expressed in Escherichia coli C43(DE3) assessed as residual activity at 0.01 uM using dabcyl-VEVGGTATAGAFSRPGLE-(EDANS) as substrate preincubated for 10 mins followed by substrate addition measured for 2 hrs by FRET assay relative to control; summary of the method: as §1
[20] = molecular target: Signal peptidase I (Escherichia coli K-12, UniProt P00803); assay: Inhibition of full length Escherichia coli His6-tagged LepB expressed in Escherichia coli C43(DE3) using dabcyl-VEVGGTATAGAFSRPGLE-(EDANS) as substrate preincubated for 10 mins followed by substrate addition measured for 2 hrs by FRET assay
Signal peptidase I, sequence (P00803 whole entry): as above
Summary of the method: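 Enzyme extracted from the membrane fraction with 1% reduced Triton X-100 and purified by metal-chelation chromatography in 0.5% detergent. Enzyme (final ~50 nM) was pre-incubated with compound for 10 min at 22 °C. The linear rise in EDANS donor fluorescence (dabcyl acceptor) was then followed at 22 °C for 2 h. IC50 came from non-linear regression of sigmoidal rate-versus-concentration curves.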

[21] = molecular target: Signal peptidase I (Escherichia coli K-12) (UniProt P00803); assay: Inhibition of full length Escherichia coli His6-tagged LepB expressed in Escherichia coli C43(DE3) assessed as residual activity at 0.156 uM using dabcyl-VEVGGTATAGAFSRPGLE-(EDANS) as substrate preincubated for 10 mins followed by substrate addition measured for 2 hrs by FRET assay relative to control; summary of the method: as §1
[22] = molecular target: Signal peptidase I (Escherichia coli K-12) (UniProt P00803); assay: Inhibition of full length Escherichia coli His6-tagged LepB expressed in Escherichia coli C43(DE3) assessed as residual activity at 0.625 uM using dabcyl-VEVGGTATAGAFSRPGLE-(EDANS) as substrate preincubated for 10 mins followed by substrate addition measured for 2 hrs by FRET assay relative to control; summary of the method: as §1
[23] = molecular target: Signal peptidase I (Escherichia coli K-12) (UniProt P00803); assay: Inhibition of full length Escherichia coli His6-tagged LepB expressed in Escherichia coli C43(DE3) assessed as residual activity at 0.313 uM using dabcyl-VEVGGTATAGAFSRPGLE-(EDANS) as substrate preincubated for 10 mins followed by substrate addition measured for 2 hrs by FRET assay relative to control; summary of the method: as §1
[24] = molecular target: Signal peptidase I (Escherichia coli K-12) (UniProt P00803); assay: Inhibition of full length Escherichia coli His6-tagged LepB expressed in Escherichia coli C43(DE3) assessed as residual activity at 0.002 uM using dabcyl-VEVGGTATAGAFSRPGLE-(EDANS) as substrate preincubated for 10 mins followed by substrate addition measured for 2 hrs by FRET assay relative to control; summary of the method: as §1

CCCCCCCCCC(=O)N1CCC[C@H]1C(=O)N[C@H](C(=O)N[C@@H](C)C(=O)N[C@@H](CC(N)=O)C(=O)N[C@@H](C)C(=O)N1CCC[C@H]1C(=O)NC)[C@H](C)O
inhibition [1]: 31.3%

CC(=O)N[C@@H](C)C(=O)N[C@@H](CC(N)=O)C(=O)N[C@@H](C)C(=O)C(=O)NCc1cccc2ccccc12
inhibition [1]: 26.6%

CC(=O)N[C@@H](C)C(=O)N[C@@H](CC(N)=O)C(=O)N[C@@H](C)C(=O)C(=O)NC(C)(C)C
inhibition [1]: 13.3%

CCCCCCc1ccc(-c2ccc(C(=O)N3CCC[C@H]3C(=O)N[C@H](C(=O)N[C@@H](C)C(=O)N[C@@H](CC(N)=O)C(=O)N[C@@H](C)B(O)O)[C@H](C)O)cc2)cc1
Activity [2]: 16.8% | IC50 at 72 h [3]: > 64000 nM | Activity [4]: 7.23% | MIC [5]: > 64 µg/mL | MIC [6]: > 64 µg/mL | MIC [7]: > 64 µg/mL | MIC [8]: > 64 µg/mL | Activity [9]: 7.49% | MIC [10]: 4 µg/mL (≈ 5.43 µM) | Activity [11]: 95.5% | MIC [12]: > 64 µg/mL | Activity [13]: 97% | MIC [14]: > 64 µg/mL | Activity [15]: 97.9% | Activity [16]: 4.71% | hemolysis at 0.75 h, 100 µM [17]: 1.1% | inhibition [1]: > 50% | MIC [18]: > 64 µg/mL | Activity [19]: 97.1% | IC50 [20]: 230 nM | Activity [21]: 62.6% | Activity [22]: 33.5% | Activity [23]: 38.4%

CC(=O)N1CCC[C@H]1C(=O)N[C@H](C(=O)N[C@@H](C)C(=O)N[C@@H](CC(N)=O)C(=O)N[C@@H](C)C(=O)C(=O)NC(C)(C)C)[C@H](C)O
inhibition [1]: 22.5%

CC(=O)N[C@@H](C)B1O[C@@H]2C[C@@H]3C[C@@H](C3(C)C)[C@]2(C)O1
inhibition [1]: 18%

CCCCc1ccc(-c2ccc(C(=O)N[C@@H](CCN)C(=O)N[C@H](C(=O)N[C@@H](C)C(=O)N[C@@H](CCCCN)C(=O)N[C@@H](C)B3O[C@@H]4C[C@@H]5C[C@@H](C5(C)C)[C@]4(C)O3)[C@H](C)O)cc2)cc1
Activity [2]: 0.522% | IC50 at 72 h [3]: 12500 nM | Activity [4]: -0.117% | MIC [5]: 8 µg/mL (≈ 9.3 µM) | MIC [6]: 32 µg/mL (≈ 37.2 µM) | MIC [7]: 8 µg/mL (≈ 9.3 µM) | Activity [24]: 98.2% | MIC [8]: 1 µg/mL (≈ 1.16 µM) | Activity [9]: 3.33% | MIC [10]: < 0.125 µg/mL | Activity [11]: 72.7% | MIC [12]: 4 µg/mL (≈ 4.65 µM) | Activity [13]: 80.2% | MIC [14]: 2 µg/mL (≈ 2.33 µM) | Activity [16]: 0.501% | hemolysis at 0.75 h, 100 µM [17]: 12.8% | MIC [18]: 32 µg/mL (≈ 37.2 µM) | Activity [19]: 86.8% | IC50 [20]: 110 nM | Activity [21]: 25.3% | Activity [22]: 6.98% | Activity [23]: 18.9%

CCCCCCCCCC(=O)N1CCC[C@H]1C(=O)N[C@H](C(=O)N[C@@H](C)C(=O)N[C@@H](CC(N)=O)C(=O)N[C@@H](C)C(=O)O)[C@H](C)O
inhibition [1]: 38%

CNC(=O)[C@@H]1CCCN1C(=O)[C@H](C)NC(=O)[C@H](CC(N)=O)NC(=O)[C@H](C)NC(=O)[C@@H](NC(=O)[C@@H]1CCCN1C(C)=O)[C@H](C)O
inhibition [1]: 35.8%

CC(=O)N[C@@H](C)C(=O)C(=O)NCc1cccc2ccccc12
inhibition [1]: 31%

CC(=O)N1CCC[C@H]1C(=O)N[C@H](C(=O)N[C@@H](C)C(=O)N[C@@H](CC(N)=O)C(=O)N[C@@H](C)C(=O)C(=O)NCc1cccc2ccccc12)[C@H](C)O
inhibition [1]: 32.3%

CC(=O)N1CCC[C@H]1C(=O)N[C@H](C(=O)N[C@@H](C)C(=O)N[C@@H](CC(N)=O)C(=O)N[C@@H](C)B1O[C@@H]2C[C@@H]3C[C@@H](C3(C)C)[C@]2(C)O1)C(C)O (single isomer, unassigned)
inhibition [1]: 26%

CCCCCCCCCC(=O)N1CCC[C@H]1C(=O)N[C@H](C(=O)N[C@@H](C)C(=O)N[C@@H](CC(N)=O)C(=O)N[C@@H](C)C(=O)C(=O)NCc1cccc2ccccc12)[C@H](C)O
inhibition [1]: 14.4%

CCCCCCCCCC(=O)N1CCC[C@H]1C(=O)N[C@H](C(=O)N[C@@H](C)C(=O)N[C@@H](CC(N)=O)C(=O)N[C@@H](C)C(=O)C(=O)NC(C)(C)C)[C@H](C)O
inhibition [1]: 31.5%
